# E-selectin induc: E-selectin induction on HUVECs; P16581; activation, % at 7.58 µM; HUVEC E-selectin immunofluorescence imaging; normalized: neutral wells 0, TNF-alpha wells 100; AID 686992; hit rate 0.37% among 260,000;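 active = mean E-selectin-positive cell signal at least 10% of the positive control, reached in at least 60% of replicates, without over 20% cell loss; inconclusive = no rule given, readout overlaps actives, possibly toxicity-flagged; inactive = the rest, including those meeting only one limit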
#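 Test system – human umbilical vein endothelial cells (HUVEC), E-selectin induction · Input – 3,000 HUVEC seeded per well · Buffer or medium – EGM-2, gelatin · Compound dosing – single-point compound dose · Detection – immunofluorescence imaging · Measure – percent E-selectin-positive cells · Controls – TNF-alpha high, DMSO low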
# DENV2 CPE: inhibitors of DENV2 cytopathic effect; DENV2-infected cells, cytopathic effect rescue, plate reader; CPE inhibition, % at 9.99 µM; hit rate 1.7% among 350,000; in the data active = CPE inhibition above about 20%, passing the limit was not always enough; inconclusive = no clear call, values can overlap the other calls; tested in BHK-21 cells;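 also: 0% = median of neutral control wells and 100% = median of positive control wells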
# PglD inh: inhibitors of Campylobacter jejuni PglD acetyltransferase; purified PglD enzyme, DTNB colorimetric CoA detection; AID 602405; hit rate 0.098% among 360,000; inhibition, % at 12.5 µM; in the data active = inhibition above about 16%, passing the limit was not always enough; inconclusive = no clear call, values can overlap the other calls
# FGF22 binding: binders of recombinant human FGF22 by thermal shift; Q9HCT0; SYPRO orange fluorescence; percent of sucrose octasulfate shift, DMSO zero; activity (Tm shift, normalised), % at 9.99 µM; hit rate 1.5% among 340,000; AID 651658;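 active = mean Tm shift, scaled 0 neutral to 100 positive control, at about 1.3% or above, every replicate too, limit read from the data; inconclusive = no clear call, values can overlap the other calls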
# Target sequence (Q9HCT0 whole entry, looked up): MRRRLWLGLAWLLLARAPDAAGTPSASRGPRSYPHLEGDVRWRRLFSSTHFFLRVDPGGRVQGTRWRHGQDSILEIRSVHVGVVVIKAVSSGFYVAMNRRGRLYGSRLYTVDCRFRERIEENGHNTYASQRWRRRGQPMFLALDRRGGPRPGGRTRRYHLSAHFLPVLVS
# XiGFP reactiv: activators of X-chromosome reactivation in mouse fibroblasts. XiGFP mouse fibroblasts, % GFP-positive cells imaging, 3 d; cells co-treated with 5-aza-dC sensitizer; scaled so ellipticine positive control = 100%. activation, % at 7.58 µM. hit rate 0.055% among 360,000. AID 743238;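 active = mean normalized replicate activation at least 10% and every replicate at or above 10%; inconclusive = only one of the two criteria met; inactive = mean below 10% and not all replicates reach 10%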;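 also: 0% = median of on-plate neutral control wells and 100% = ellipticine 6 µM median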
#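 material = 68-5-11 XiGFP fibroblast line | medium = DMEM plus 5-aza-dC sensitizer | schedule = 3 days compound exposure | benchmarks = positive control ellipticine, 6 µM final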
# C2C12 statin: protects C2C12 myotubes from simvastatin toxicity; AID 602340; ATP luminescence, 48 h; scaled: DMSO 0, geranylgeraniol control 100; hit rate 0.78% among 330,000; rescue of ATP level, % at 7.49 µM;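 active = mean ATP rescue above about 67%, or every replicate alone reaching that limit, limit read from the data, passing the limit was not always enough; inconclusive = no clear call, values can overlap the other calls; inactive = mean under the limit and some replicate under it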;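 also: myotubes were challenged with 10 µM simvastatin during compound exposure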
# Active calls of the source: *; u = inconclusive; x = not tested or not shown; ! = not active in a repeat. In the library only some 3.3% were active in any assay of this set; here they are far more common.
SMILES,E-selectin induc,DENV2 CPE,PglD inh,FGF22 binding,XiGFP reactiv,C2C12 statin
COc1ccc2c3c(n(C)c2c1)[C@@H](CO)N(C(=O)NC(C)C)CC31CN(CC2CCOCC2)C1,0.1,12.6,x,0.0,0.2,x
Oc1[nH]c2ccc(Br)cc2c1N=Nc1ccc(C(F)(F)F)cn1,x,3.4,-1.5,44.1*,0.1,13.2
Cc1ccc(NCC(=O)N/N=C/c2ccncc2)cc1,x,-0.9,0.8,-0.1,0.1,4.3
Cc1ccc2[nH]c(=O)c(NC(N)=S)nc2c1,x,x,-1.3,x,x,101.1*
CO[C@H]1CN(C)C(=O)c2ccc(NC(=O)Nc3ccc(Cl)cc3)cc2OC[C@H](C)N(C)C[C@H]1C,0.1,27.5*,-0.8,0.1,0.0,-25.1
C[C@H]1CCCCO[C@@H](CN(C)Cc2ccc3c(c2)OCO3)[C@@H](C)CN([C@@H](C)CO)C(=O)c2cc(N(C)C)ccc2O1,x,6.6,-1.3,-1.1,0.5,-18.9
C[C@@H]1CN([C@H](C)CO)C(=O)c2c(c3ccccc3n2C)-c2ccccc2CO[C@@H]1CN(C)Cc1ccc2c(c1)OCCN2C,-0.4,10.7,x,-0.5,-0.6,x
O=C(N[C@H]1CC[C@H](CCNC(=O)C2CCCC2)O[C@H]1CO)c1ccccn1,-0.1,1.8,1.6,-0.5,0.1,0.7
C[C@H]1CN([C@@H](C)CO)C(=O)c2cc(NC(=O)NC3CCCCC3)ccc2O[C@@H]1CN(C)Cc1ccc(C(=O)O)cc1,-1.6,-5.5,-3.2,-0.4,0.1,-0.3
COc1ccc(NC(=O)N(C)C[C@@H]2Oc3ncc(C#Cc4ccc(F)cc4)cc3C(=O)N([C@H](C)CO)C[C@@H]2C)cc1,0.2,62.6*,2.9,-0.4,-1.1,12.4
CCc1ccccc1NCC(=O)Nc1ccccc1C(=O)OC,x,x,x,43.8*,0.0,x
COc1ccccc1Nc1nc2cc(C)ccc2cc1C#N,1.7,-0.6,x,43.3*,0.0,x
CC(=O)Nc1cccc(NC(=O)Nc2ccc(F)cc2F)c1,-1.3,-2.8,x,-0.3,0.1,x
CCCN(C)C[C@H]1Oc2ncc(C#CC3CC3)cc2C(=O)N([C@H](C)CO)C[C@@H]1C,0.1,x,x,x,-0.4,34.4
CSc1nc(S(=O)(=O)c2ccccc2)c(Cl)s1,0.0,x,x,43.0*,0.2,x
C=CC[C@]12C=C(OC)C(=O)C(OC)=C1O[C@@H](c1ccc3c(c1)OCO3)[C@H]2C,x,30.2*,1.6,0.0,x,2.4
CC(C)NC(=O)N(C)C[C@H]1Oc2c(NC(=O)c3ccc(-c4nccs4)cc3)cccc2C(=O)N([C@@H](C)CO)C[C@H]1C,64.6*!,14.4,0.5,0.1,-0.1,-6.9
CCOc1ccc(OCc2cccc(C(=O)N/N=C/c3cccnc3)c2)cc1,x,x,1.4,x,0.0,x
Cc1noc(C)c1NC(=O)Nc1ccc2c(c1)C(=O)N([C@H](C)CO)C[C@H](C)[C@@H](CN(C)Cc1ccc(Cl)c(Cl)c1)OCCCC[C@@H](C)O2,-0.3,-16.8,1.7,-0.8,0.2,x
C[C@H]1CN([C@@H](C)CO)C(=O)c2cc(NC(=O)Cc3cn(C)c4ccccc34)ccc2O[C@H]1CN(C)Cc1ccc(C(=O)Nc2ccccc2N)cc1,0.8,-3.0,-4.7,-0.8,0.4,86.3*
CCNC(=O)C[C@H]1CC[C@H]2[C@@H](COC[C@@H](O)CN2Cc2ccncc2)O1,0.1,-8.7,-3.0,0.1,0.0,-5.9
Cc1ccc(S(=O)(=O)N(C)C[C@H]2OCCCC[C@@H](C)Oc3ccc(NS(=O)(=O)c4c(C)noc4C)cc3C(=O)N([C@H](C)CO)C[C@H]2C)cc1,x,20.6*,-1.2,-0.6,0.1,x
Cc1ccsc1/C=N/NC(=O)c1ccncc1,-0.1,1.3,x,43.4*,0.0,x
C[C@H](CO)N1C[C@H](C)[C@H](CN(C)Cc2ccc3c(c2)OCO3)Oc2ccc(NC(=O)CCCCCC(=O)Nc3ccccc3N)cc2CC1=O,0.7,24.8*,2.4,-0.5,-0.5,103.4*
CC(C)NC(=O)Nc1cccc2c1O[C@@H](CN(C)S(=O)(=O)c1cccs1)[C@H](C)CN([C@H](C)CO)C2=O,-3.8,x,x,x,0.0,x
SMILES,E-selectin induc,DENV2 CPE,PglD inh,FGF22 binding,XiGFP reactiv,C2C12 statin
CC1CCC(C(C)C)C(OC(=O)Cn2c(-c3ccc(Br)cc3)[n+](C)c3ccccc32)C1 (stereo not given),-4.8,-0.1,-3.1,0.1,0.2,-157.4
Nc1ncccc1C(=O)OCC(=O)N1CCN(S(=O)(=O)c2ccc(Cl)cc2)CC1,0.1,45.3*,-6.2,-0.2,0.1,-5.8
C[C@@H]1CN([C@H](C)CO)C(=O)c2cc(NC(=O)NC3CCCCC3)ccc2O[C@H]1CN(C)Cc1ccc2c(c1)OCO2,-1.1,-2.7,-1.4,0.0,-0.1,-32.3
Cc1cc(C(=O)Nc2cccc3c2O[C@@H](CN(C)C(=O)NC(C)C)[C@@H](C)CN([C@@H](C)CO)C3=O)n(C)n1,-0.2,-5.4,0.0,-0.1,-0.1,-5.1
OC1CCCN(CC(O)c2ccccc2)C1 (stereo not given),x,-5.5,2.7,42.9*,0.0,5.0
C[C@H]1CN([C@@H](C)CO)S(=O)(=O)c2ccc(C3=CCCC3)cc2O[C@H]1CN(C)C(=O)CC1CC1,5.1,8.7,1.2,-0.3,4.8,17.7
CCCn1c(N)c(Sc2ccc(C)cc2)c(=O)n(CCC)c1=O,-0.4,-1.8,x,43.3*,0.4,x
COC(=O)c1cn(C(=O)c2ccc(OC)c(OC)c2)c2ccccc12,2.1,25.8*,-2.4,-0.4,0.0,-6.7
CCC(=O)N(C)C[C@@H]1Oc2cc(C3=CCCCC3)ccc2S(=O)(=O)N([C@H](C)CO)C[C@@H]1C,3.3,x,x,x,-0.7,7.9
CSc1nc2nc3c(cc2c(=O)n1-c1ccccc1)COC(C)(C)C3,2.4,5.0,x,43.5*,0.0,-2.0
C[C@@H]1CCCCO[C@@H](CN(C)S(=O)(=O)c2cn(C)cn2)[C@H](C)CN([C@@H](C)CO)C(=O)c2cc(NS(=O)(=O)c3ccc(Cl)cc3)ccc2O1,x,28.2*,-2.8,0.6,0.0,x
O=C(Nc1ccccc1)Nc1ccc(F)cc1F,4.1,-4.9,x,43.4*,0.3,x
Cc1ccc(S(=O)(=O)Nc2ccc3c(c2)C(=O)N([C@H](C)CO)C[C@@H](C)[C@@H](CN(C)Cc2ccncc2)OCCCC[C@H](C)O3)cc1,x,2.3,9.5,0.1,0.4,x
C[C@H](CO)N1C[C@H](C)[C@@H](CN(C)Cc2ccncc2)Oc2c(NS(=O)(=O)c3cccs3)cccc2C1=O,-4.4,33.8*!,0.0,-0.5,0.2,-4.6
C[C@@H]1CN([C@H](C)CO)S(=O)(=O)c2ccc(C3=CCCCC3)cc2O[C@H]1CN(C)Cc1ccccn1,0.0,-8.6,2.8,0.0,-0.1,-158.9
Cc1cccc(NS(=O)(=O)c2ccc3c(c2)NC(=O)CC(=O)N3)c1,-0.1,-2.0,-2.0,0.3,0.2,-3.0
O=C(c1ccc(NS(=O)(=O)c2cccc3cccnc23)cc1)N1CCCCC1,-3.4,0.0,x,43.7*,0.0,x
C[C@H]1CN([C@@H](C)CO)C(=O)c2cc(N(C)C)ccc2O[C@@H]1CN(C)Cc1ccc(Cl)c(Cl)c1,0.4,-1.4,0.0,-0.4,-1.4,-128.9

# Bioassay records (PubChem)
